Source: article PMC10568112 (Journal of Pharmaceutical Analysis, 2023)
Read-outs that look alike come from different tables or passages of the source.

Columns and labels:
[1] = tested on: gut microbiota (intestinal bacteria incubation system); experiment: Metabolism of SNZ by intestinal bacteria in vitro; format: in vitro ADME, Balb/c mice; settings: SNZ 10 μg/mL; for course of metabolite content in intestinal bacteria incubation: 0-2 h
Method in brief: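 Contents of male Balb/c intestine were mixed 1:30 (w/v) in anaerobic medium, kept under N2 and pre-incubated 30 min at 37 °C. Test compound was present at a final 10 μg/mL, and inactivated bacteria medium served as negative control. Shaking at 37 °C, 200 rpm was done in two separate runs: 0, 1, 2, 6, 12 and 24 h, then 0, 15, 30, 60, 90 and 120 min. Parent and metabolite contents were followed over time.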

[2] = Pharmacokinetics after oral SNZ in normal Balb/c mice and pseudo-germfree; format: in vivo; settings: oral SNZ 109.2 mg/kg; for Cmax / half-life / Tmax: Balb/c, mouse, po, 109.2 mg/kg; for Cmax / half-life / Tmax / AUC(0−t) / AUC(0−∞): plasma, mean
[3] = Pharmacokinetics after oral SNZ in tumor mice and PGF tumor mice; format: in vivo, Balb/c mice; settings: oral SNZ 109.2 mg/kg
[4] = Tissue distribution after oral SNZ in tumor bearing mice; format: in vivo, Balb/c mice; settings: 20 min after oral SNZ 109.2 mg/kg; for tissues in which the metabolite is distributed: tumor mice
Method in brief: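 Three tumour-bearing mice per group, conventional or PGF, were fasted overnight and dosed orally at 109.2 mg/kg. After 20 min they were anaesthetised with 20% urethane and PBS-perfused. Organs and tumour were homogenised in 3 volumes of PBS. 100 μL homogenate was mixed with 300 μL methanol containing glipizide (100 ng/mL), vortexed 1 min and centrifuged at 14,000 rpm for 10 min. Supernatant was analysed by HPLC-MS/MS.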

[5] = tested on: carboxylesterase of gut microbiota; format: in vitro ADME, Balb/c mice; settings: for inhibition rate of tyrosol production: 120 min, SNZ 10 μg/mL, vs control group
Method in brief: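 Gut bacteria incubations were set up as for the microbial metabolism assay, with test compound at a final 10 μg/mL. The carboxylesterase inhibitor BNPP was added at 1, 5 or 10 mM; cultures without BNPP served as control. Incubation was at 37 °C for 0, 15, 30, 60, 90 and 120 min. Inhibition of tyrosol production at 120 min was expressed relative to control.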

[6] = tumor mice (column head Normal), plasma, mean
[7] = PK parameters in PGF could not be fitted

Row | SMILES | course of metabolite content in intestinal bacteria incubation [1] | Cmax ([2]; normal Balb/c mice) | half-life ([2]; t1/2, normal Balb/c mice) | Tmax ([2]; normal Balb/c mice) | AUC(0−t) ([2]; normal Balb/c mice) | AUC(0−∞) ([2]; normal Balb/c mice) | AUC(0−t) [3, 6] | AUC(0−∞) [3, 6] | amount detected in tumor tissue of tumor mice compared with PGF tumor mice [4] | tissues in which the metabolite is distributed [4] | further results
1 | OC[C@H]1O[C@@H](OCCc2ccc(O)cc2)[C@H](O)[C@@H](O)[C@@H]1O [Salidroside, salidroside] | gradually decreased | 257 ng/mL | 90.8 min | 44 min | 33814.78 µg/L/min | 36004.16 µg/L/min | 22373.93 µg/L/min | 23773.54 µg/L/min | a large amount | liver, kidney, stomach, small intestine, etc. | highest peak concentration of metabolite in intestinal bacteria incubation ([1]; peak at 15 min): 3.29 µg/mL; Cmax ([2]; PGF mice): 82.7 ng/mL; half-life ([2]; t1/2, PGF mice): 14.2 min; Tmax ([2]; PGF mice): 16 min; AUC(0−t) ([2]; PGF mice): 3079.01 µg/L/min; AUC(0−∞) ([2]; PGF mice): 3205.99 µg/L/min; Cmax ([3]; Balb/c, mouse, plasma, po, 109.2 mg/kg, cmax, PGF tumor mice, mean): 75 ng/mL; half-life ([3]; Balb/c, mouse, plasma, po, 109.2 mg/kg, t1/2, PGF tumor mice, mean): 20.4 min; Tmax ([3]; Balb/c, mouse, plasma, po, 109.2 mg/kg, tmax, PGF tumor mice, mean): 18 min; AUC(0−t) ([3]; PGF tumor mice, plasma, mean): 2207.64 µg/L/min; AUC(0−∞) ([3]; PGF tumor mice, plasma, mean): 2452.12 µg/L/min
2 | O=[N+]([O-])c1ccc(OP(=O)(O)Oc2ccc([N+](=O)[O-])cc2)cc1 [BNPP, bis-p-nitrophenyl phosphate] |  |  |  |  |  |  |  |  |  |  | effect on metabolic rate of SNZ by gut microbiota ([5]; BNPP 0, 1, 5 and 10 mM): inhibited in a dose-dependent manner; inhibition rate of tyrosol production ([5]; BNPP 1 mM): 81.5%; inhibition rate of tyrosol production ([5]; BNPP 5 mM): 93.1%; inhibition rate of tyrosol production ([5]; BNPP 10 mM): 100.0%; prolongation of SNZ metabolism compared with control group ([5]; BNPP 10 mM, within 120 min): approximately 60 min
3 | OCCc1ccc(O)cc1 [Tyrosol, tyrosol] | increased gradually with incubation time | 126 ng/mL | 110 min | 36 min | 13158.45 µg/L/min | 13944.89 µg/L/min | 8918.61 µg/L/min | 9833.89 µg/L/min | a large amount | liver, kidney, stomach, small intestine, heart, spleen, lung, colon, and other organs and tissues | plasma concentration in PGF mice compared with normal group [2, 7]: lower than that in the normal group; plasma exposure in tumor mice compared with PGF tumor mice [3, 7]: significantly higher
